core dimer inh: inhibitors of HCV core protein dimerization, primary screen, biochemical, TR-FRET, high-throughput. AID 1899, 2009. inhibition, % at 5 µM. 300,000 tested, 0.33% active. TR-FRET GST/Flag-core106 dimerization, 1536-well;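 active = inhibition above the mean of all tested compounds plus 3 SD, set per screening campaign, cut at about 45% in these data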
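System: GST-tagged and Flag-tagged HCV core protein residues 1-106 / Input: core106 proteins, GST 13.5 nM and Flag 17 nM / Buffer or medium: KF-containing HEPES buffer, pH 7.45, DTT, CHAPS, BSA / Probe or stimulus: Eu-anti-GST and XL665-anti-Flag labelled anti-tag antibodies / Schedule: 4 h, 22.5 °C incubation / Technique: TR-FRET 671 and 617 nm emission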
DNA FID counter-1: compounds displacing fluorescent DNA intercalator, primary screen, artefact control for HCV NS3 helicase inhibitor project, biochemical, FID fluorescence. DNA fluorescent intercalator displacement. AID 1845, 2009. 290,000 tested, 0.17% active. inhibition, % at 7.9 µM;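 also: higher means more ethidium bromide displaced from hairpin DNA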
NS3 helicase inh: inhibitors of HCV NS3 helicase, primary screen, biochemical, Cy5 molecular beacon fluorescence | Hepatitis C virus NS3 helicase | NS3 helicase DNA unwinding | inhibition, % at 10.9 µM | 290,000 tested, 0.56% active | AID 1800, 2009;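 active = inhibition above the mean of all tested compounds plus 3 SD, set per campaign, cut at about 35% in these data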
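System: HCV NS3 helicase fragment; control set: DMSO and thioflavine S; technique: Cy5 fluorescence at 0 and 60 min, beacon hairpin quenching; reagent: beacon DNA duplex substrate plus ATP; replicates: singlicate; schedule: 1 h reaction at 25 °C, ATP-initiated; medium: MOPS buffer pH 6.5 with MgCl2, DTT, Tween20, BSA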
HSF1 inhib: HSF1 inhibitors in luciferase reporter cells, primary screen, cell-based, NIH3T3, luminescence | activity change, negative = inhibition, % at 7.5 µM (by protocol) | NIH3T3-HGL HSE-luciferase, MG132-induced, luminescence 8 h; active compounds read low | 300,000 tested, 0.77% active;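 active = more than half of replicate wells show activity change below -50%, luminescence cut by over half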;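 also: luciferase reports HSF-1 transcriptional activity via heat shock element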
HSF1 activator: HSF-1 activators, primary screen, NIH3T3-HGL cells, MG132 stress, luminescence, single point. NIH3T3-HGL HSF-1 luciferase reporter, 8 h; 100% = twice DMSO control signal. activation, % at 9 µM. 300,000 tested, 1.7% active. AID 504408, 2011;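 active = mean replicate activation of at least 50% with a set share of replicates each reaching 50%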
HSP90 refold inh: HSP90 inhibitors, primary screen, cell lysate, luminescence; Rabbit reticulocyte lysate, luciferase refolding luminescence, 3 h; inhibition, % at 5.6 µM; 290,000 tested, 0.91% active; AID 1789, 2009;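 active = inhibition above the screen-wide mean plus 3 SD, computed separately per campaign, cut at about 16% in these data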;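 also: inhibitors lower the luminescence because luciferase stays unfolded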
NS3 helicase cf: HCV NS3 helicase inhibitors, retest, confirmation, biochemical, Cy5 molecular beacon fluorescence, triplicate. inhibition, % at 10.9 µM. shares compounds with NS3 helicase inh. 1,600 tested, 31% active. NS3 helicase DNA unwinding;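 active = inhibition above the mean of all tested compounds plus 3 SD, cutoff set per campaign, cut at about 36% in these data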
DNA FID counter-2: compounds displacing fluorescent DNA intercalator, artefact control for HCV NS3 helicase inhibitor project, biochemical, FID fluorescence, triplicate; shares compounds with NS3 helicase inh; DNA fluorescent intercalator displacement; inhibition, % at 7.9 µM; 1,600 tested, 4% active;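 also: higher means more displacement of ethidium bromide from the DNA hairpin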
FID counter DR: compounds displacing fluorescent intercalator from DNA, dose response, counter-screen for HCV NS3 helicase inhibitor project, biochemical, fluorescence; shares compounds with NS3 helicase inh; fluorescent intercalator displacement from DNA; IC50, µM; 120 tested, under 10 active; call rule not given here
Of the large screens only hits and unclear results are named; the others gave an inactive call (follow-up assays come after a bar, where shown). The list is not random: actives were taken first. Their share in the collection is about 3.9%. Rule as the data show it, unless noted: active = inhibition above about 37%; inactive = the rest.

Cc1cccc(-n2ncc3c(N4CCCC4)ncnc32)c1	none
O=C(Nc1ncc([N+](=O)[O-])s1)c1cccs1	none
CCOc1ccc(/C(O)=C2/C(=O)C(=O)N(CCCN3CCOCC3)C2c2ccc(F)cc2)cc1C (stereo unspecified)	none
Cc1noc(C)c1S(=O)(=O)N(CC(=O)NCc1ccccc1)c1ccc(C(C)C)cc1	none
COc1cc(/C=C2\CC/C(=C\c3cc(OC)c(O)c(OC)c3)C2=O)cc(OC)c1O	none (no result: HSF1 inhib, HSF1 activator)
CC(=O)c1cc(-c2ccccc2)n(CCC(=O)NC2CCCC2)c1C	none
CCCCC1(C)OC(=O)C(=Cc2ccc(-c3ccc(Cl)c(C(=O)O)c3)o2)C(=O)O1 (stereo unspecified)	NS3 helicase inh 67 | NS3 helicase cf 77 | DNA FID counter-2 inactive
Cc1ccccc1N(Cc1cc(=O)[nH]c2ccccc12)C(=O)CCl	none
COc1cccc(-c2cc(C(=O)Nc3cnn(Cc4ccc(F)cc4)c3)no2)c1	none
O=C(O)c1ccc(CSc2nnc(-c3ccccc3Br)o2)cc1	none
COc1cc(/C=C2\C(=N)N3N=C(C)SC3=NC2=O)cc(OC)c1OCCOc1ccccc1C	NS3 helicase inh 45.5 | NS3 helicase cf inactive | DNA FID counter-2 inactive
O=C(NC(Cc1c[nH]c2ccccc12)C(=O)O)c1ccc(F)cc1 (stereo unspecified)	none
CCOC(=O)Nc1ccc([N+](=O)[O-])cc1OC	NS3 helicase inh 42 | NS3 helicase cf inactive | DNA FID counter-2 inactive
CCCCNc1ncnc2c1nnn2Cc1ccccc1Cl	none
COc1ccc(/C=N\NC(=O)c2cc(O)c(O)c(O)c2)cc1COc1ccc(C(=O)OCC(C)C)cc1	NS3 helicase inh 39 | NS3 helicase cf 56 | DNA FID counter-2 inactive | FID counter DR inactive
COc1ccc(C2C(C#N)=C(N)Oc3cc4c(cc32)OCO4)cc1 (stereo unspecified)	NS3 helicase inh 40 | NS3 helicase cf inactive | DNA FID counter-2 inactive
CNc1oc(Cc2ccccc2)nc1S(=O)(=O)c1ccc(Cl)cc1	none
COc1cc(SSc2cc(OC)cc([N+](=O)[O-])c2N)c(N)c([N+](=O)[O-])c1	HSF1 activator 88 | NS3 helicase cf inactive | DNA FID counter-2 inactive
CCCCn1c(N)c(NCCC(C)C)c(=O)[nH]c1=O	NS3 helicase inh 45 (no result: HSF1 inhib, HSF1 activator) | NS3 helicase cf inactive | DNA FID counter-2 inactive
O=C(Nc1ccccc1C(=O)NC(Cc1c[nH]c2ccccc12)C(=O)O)c1ccccc1 (stereo unspecified)	NS3 helicase inh 40 | NS3 helicase cf 42 | DNA FID counter-2 inactive
CCOc1cc(/C=C2\C(=N)N3N=C(CC)SC3=NC2=O)ccc1OCCOc1ccc(NC(C)=O)cc1	NS3 helicase inh 53.8 | NS3 helicase cf inactive | DNA FID counter-2 inactive
O=C1OC(c2ccc(Br)cc2)=N/C1=C\c1ccco1	NS3 helicase inh 47 | NS3 helicase cf inactive | DNA FID counter-2 inactive
COc1ccc(OC)c2sc(NC(=O)c3ccc(S(=O)(=O)N(C)C)cc3)nc12	NS3 helicase inh 40.8 | NS3 helicase cf inactive | DNA FID counter-2 inactive
O=C(O)c1ccc(-n2nc(C(F)(F)F)c3c2-c2ccoc2CC3)cc1	NS3 helicase inh 37 | NS3 helicase cf 51 | DNA FID counter-2 inactive
NNS(=O)(=O)c1ccc2c(c1)Cc1cc(S(=O)(=O)NN)ccc1-2	NS3 helicase inh 39 | NS3 helicase cf inactive | DNA FID counter-2 inactive
CSCC[C@H](NC(=O)Nc1ccc(Oc2ccccc2)cc1)C(=O)O	none
O=c1[nH]c(/C=C/c2ccc([N+](=O)[O-])cc2)c([N+](=O)[O-])c(=O)[nH]1	NS3 helicase inh 60 (no result: core dimer inh) | NS3 helicase cf inactive | DNA FID counter-2 inactive
CCCn1c(/C=C/c2ccco2)nc2ccccc21	core dimer inh 51, NS3 helicase inh 52 | NS3 helicase cf inactive | DNA FID counter-2 inactive
CC(/C=N/NC(=O)Cc1cc(=O)[nH][nH]1)=C\c1ccccc1	NS3 helicase inh 39 | NS3 helicase cf inactive | DNA FID counter-2 inactive
CCOc1cc(CNc2ccc(N(C)C)cc2)cc(Br)c1OCC(=O)NC(C)(C)C	NS3 helicase inh 53 | NS3 helicase cf inactive | DNA FID counter-2 inactive
Cc1ccc(O)c(-c2cc(-c3cccc(F)c3)n[nH]2)c1	HSF1 activator inconclusive
COc1ccccc1-c1nnc(NC(=O)c2ccc(S(=O)(=O)N3CCCC3)cc2)o1	NS3 helicase inh 53 | NS3 helicase cf inactive | DNA FID counter-2 inactive
CCCc1nc(SCC(=O)O)c2sc(=S)n(-c3ccccc3)c2n1	NS3 helicase inh 37 | NS3 helicase cf inactive | DNA FID counter-2 inactive
CCC1=Nc2cc(C(=O)NCc3ccco3)ccc2Sc2ccc(Cl)cc21	core dimer inh 59, NS3 helicase inh 37 | NS3 helicase cf inactive | DNA FID counter-2 inactive
CC(=O)c1cccc(NC(=O)/C(=C/c2ccncc2)NC(=O)c2ccccc2)c1	none
Cc1ccc(/C=C/C(=O)c2ccccc(=O)c2O)cc1C	NS3 helicase inh 39.6, HSF1 activator 76.3 | NS3 helicase cf 84.6 | DNA FID counter-2 inactive | FID counter DR inactive
CC/C(C)=N\Nc1nc(-c2cc3cc(OC)ccc3oc2=O)cs1	none
COc1ccc(N2CCN(C(=O)c3ccc(CS(=O)Cc4ccc(Cl)cc4)o3)CC2)cc1 (stereo unspecified)	none
CSc1ccc(CN2CCCC(CNC(=O)c3ccc(F)cc3)C2)cc1 (stereo unspecified)	NS3 helicase inh 43 | NS3 helicase cf inactive | DNA FID counter-2 inactive
CCOc1cc(/C=C/c2nc3cc(C)c(C)cc3s2)ccc1OCC(=O)N1CCOCC1	none
CCOc1ccc(NC(=O)CC2SC(=O)N(c3ccccc3)C2=O)cc1 (stereo unspecified)	NS3 helicase inh 38 | NS3 helicase cf inactive | DNA FID counter-2 inactive
O=c1c2ccccc2nc(SCc2cn3ccsc3n2)n1-c1ccccc1F	none
O=C(CN1C(=O)NC2(CCCC2)C1=O)N1CCN(Cc2ccccc2)CC1	none (no result: DNA FID counter-1, NS3 helicase inh, HSP90 refold inh)
S=C(NCc1ccco1)Nc1ccc(Cl)cc1Cl	none
Cc1cccc(Nc2nc(N)c([N+](=O)[O-])c(N3CCC(C)CC3)n2)c1	none

High-throughput results (PubChem BioAssay)
